Experiment [1] has as its system B16. Nature of the experiment: Antitumor activity against mouse B16 cells allografted in BDF1 mouse assessed as increase of median life span at 50 mg/kg, ip on day 1 to 9 measured up to 80 days relative to control. It counts as functional. The following applies: route intraperitoneal. In short, it runs like this: (§1)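 BDF1 mice implanted ip with a homogenate from 0.05 g of B16 tumor. Test agent given ip on days 1-9. Deaths recorded for 80 days. Result is % increase in median life span over untreated controls. "Cures" are survivors/total at 80 days.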

In experiment [2] the test system is P388. Nature of the experiment: Antitumor activity against mouse P388 cells allografted in mouse assessed as increase of median life span at 300 mg/kg, ip on day 1, 5 and 9 measured up to 60 days relative to control. It counts as functional. Conditions: route intraperitoneal. In short, it runs like this: (§2)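 BDF1 or CDF1 mice inoculated ip with ascitic P388 leukemia cells. Dosing ip on days 1, 5 and 9. Deaths recorded for 60 days; % increase in median life span over controls. "Cures" are survivors/total at 60 days.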

The subject of experiment [3] is P388. Nature of the experiment: Antitumor activity against mouse P388 cells allografted in mouse assessed as disease cure at 300 mg/kg, ip on day 1, 5 and 9 measured up to 60 days. The class given is functional, organism-based. Details: dose 300 mg/kg. In short, it runs like this:
(§3)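 BDF1 or CDF1 mice inoculated ip with ascitic P388 leukemia cells, dosed ip on days 1, 5 and 9. Deaths recorded for 60 days; "cures" taken as number of survivors/total at 60 days.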

For experiment [4], the system named is B16. Nature of the experiment: Antitumor activity against mouse B16 cells allografted in BDF1 mouse assessed as disease cure at 50 mg/kg, ip on day 1 to 9 measured up to 80 days. The class given is functional, organism-based. Details: dose 50 mg/kg. The method, boiled down: (§4)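 BDF1 mice implanted ip with homogenate from 0.05 g of B16 tumor, then dosed ip on days 1-9. Deaths recorded for 80 days; "cures" scored as survivors/total at 80 days.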

Experiment [5] relates to P388. Nature of the experiment: Antitumor activity against mouse P388 cells allografted in mouse assessed as disease cure at 400 mg/kg, ip on day 1 to 9 measured up to 60 days. It counts as functional, organism-based. The arrangement: dose 400 mg/kg. The method, boiled down:
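P388 ascitic leukemia cells given ip to BDF1 or CDF1 mice; ip dosing on days 1-9. Deaths followed for 60 days, cures expressed as survivors/total at 60 days.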

Experiment [6] relates to B16. Nature of the experiment: Antitumor activity against mouse B16 cells allografted in BDF1 mouse assessed as disease cure at 400 mg/kg, ip on day 1 to 9 measured up to 80 days. The class given is functional, organism-based. The arrangement: dose 400 mg/kg. The method, boiled down:
as §4

Experiment [7] deals with P388. Nature of the experiment: Antitumor activity against mouse P388 cells allografted in mouse assessed as increase of median life span at 400 mg/kg, ip on day 1 to 9 measured up to 60 days relative to control. It counts as functional. Conditions: route intraperitoneal. In short, it runs like this: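 BDF1 or CDF1 mice inoculated ip with ascitic P388 leukemia cells. Dosing ip on days 1-9. Deaths followed for 60 days; % increase in median life span over controls.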

Experiment [8] relates to B16. The experiment can be described thus: Antitumor activity against mouse B16 cells allografted in BDF1 mouse assessed as increase of median life span at 400 mg/kg, ip on day 1 to 9 measured up to 80 days relative to control. It counts as functional. Conditions: route intraperitoneal. The method, boiled down: as §1
The test system of experiment [9] is B16. The experiment can be described thus: Antitumor activity against mouse B16 cells allografted in BDF1 mouse assessed as increase of median life span at 3.1 mg/kg, ip on day 1 to 9 measured up to 80 days relative to control. Conditions: route intraperitoneal. It counts as functional. The method, boiled down:
as §1

In experiment [10] the test system is B16. Nature of the experiment: Antitumor activity against mouse B16 cells allografted in BDF1 mouse assessed as disease cure at 3.1 mg/kg, ip on day 1 to 9 measured up to 80 days. It counts as functional, organism-based. Details: dose 3.1 mg/kg. The method, boiled down:
as §4

For experiment [11], the system named is P388. The experiment can be described thus: Antitumor activity against mouse P388 cells allografted in mouse assessed as disease cure at 6.2 mg/kg, ip on day 1, 5 and 9 measured up to 60 days. The arrangement: dose 6.2 mg/kg. The class given is functional, organism-based. In short, it runs like this: as §3
The test system of experiment [12] is P388. The experiment can be described thus: Antitumor activity against mouse P388 cells allografted in mouse assessed as increase of median life span at 6.2 mg/kg, ip on day 1, 5 and 9 measured up to 60 days relative to control. It counts as functional. Conditions: route intraperitoneal. The method, boiled down: as §2
The test system of experiment [13] is P388. The experiment can be described thus: Antitumor activity against mouse P388 cells allografted in mouse assessed as increase of median life span at 250 mg/kg, ip on day 1, 5 and 9 measured up to 60 days relative to control. The class given is functional. The following applies: route intraperitoneal. In short, it runs like this: as §2
Experiment [14] concerns P388. Nature of the experiment: Antitumor activity against mouse P388 cells allografted in mouse assessed as disease cure at 250 mg/kg, ip on day 1, 5 and 9 measured up to 60 days. The arrangement: dose 250 mg/kg. The class given is functional, organism-based. In short, it runs like this:
as §3

In experiment [15] the test system is B16. The experiment can be described thus: Antitumor activity against mouse B16 cells allografted in BDF1 mouse assessed as disease cure at 6.2 mg/kg, ip on day 1 to 9 measured up to 80 days. The class given is functional, organism-based. Details: dose 6.2 mg/kg. In short, it runs like this:
as §4

Experiment [16] relates to P388. Nature of the experiment: Antitumor activity against mouse P388 cells allografted in mouse assessed as disease cure at 25 mg/kg, ip on day 1, 5 and 9 measured up to 60 days. It counts as functional, organism-based. Details: dose 25 mg/kg. In short, it runs like this:
as §3

For experiment [17], the system named is P388. The experiment can be described thus: Antitumor activity against mouse P388 cells allografted in mouse assessed as increase of median life span at 25 mg/kg, ip on day 1, 5 and 9 measured up to 60 days relative to control. The class given is functional. The following applies: route intraperitoneal. The method, boiled down: as §2
The test system of experiment [18] is B16. Nature of the experiment: Antitumor activity against mouse B16 cells allografted in BDF1 mouse assessed as increase of median life span at 6.2 mg/kg, ip on day 1 to 9 measured up to 80 days relative to control. It counts as functional. Conditions: route intraperitoneal. In short, it runs like this:
as §1

Experiment [19] deals with B16. The experiment can be described thus: Antitumor activity against mouse B16 cells allografted in BDF1 mouse assessed as disease cure at 25 mg/kg, ip on day 1 to 9 measured up to 80 days. It counts as functional, organism-based. Details: dose 25 mg/kg. In short, it runs like this: as §4
Experiment [20] deals with P388. Nature of the experiment: Antitumor activity against mouse P388 cells allografted in mouse assessed as increase of median life span at 50 mg/kg, ip on day 1, 5 and 9 measured up to 60 days relative to control. The class given is functional. The following applies: route intraperitoneal. In short, it runs like this: as §2
The subject of experiment [21] is B16. Nature of the experiment: Antitumor activity against mouse B16 cells allografted in BDF1 mouse assessed as increase of median life span at 25 mg/kg, ip on day 1 to 9 measured up to 80 days relative to control. Conditions: route intraperitoneal. The class given is functional. In short, it runs like this:
as §1

Experiment [22] relates to B16. The experiment can be described thus: Antitumor activity against mouse B16 cells allografted in BDF1 mouse assessed as increase of median life span at 12.5 mg/kg, ip on day 1 to 9 measured up to 80 days relative to control. It counts as functional. Conditions: route intraperitoneal.
For experiment [23], the system named is B16. Nature of the experiment: Antitumor activity against mouse B16 cells allografted in BDF1 mouse assessed as disease cure at 12.5 mg/kg, ip on day 1 to 9 measured up to 80 days. The class given is functional, organism-based. Details: dose 12.5 mg/kg. In short, it runs like this:
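BDF1 mice implanted ip with a homogenate from 0.05 g of tumor. Dosed ip on days 1–9, with deaths recorded for 80 days. "Cures" counted as survivors/total at 80 days.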

Activity calls are given as the source filed them. The rule behind the calls is not given here.

What is called ILS is the gain in survival time of treated over control animals, in per cent. In the case of `O=C1c2ccccc2C(=O)c2c(NCCN(CCO)CCO)ccc(NCCN(CCO)CCO)c21`, the increase in life span (ILS) at 50 mg/kg in the experiment on B16 [1] is 88%. For the same compound, the ILS at 300 mg/kg in the experiment on P388 [2] was determined as 73%. Further, the result in the experiment with P388 [3] was inactive.

`O=C1c2c(O)ccc(O)c2C(=O)c2c(NCCN3CCCCC3)ccc(NCCN3CCCCC3)c21`: the ILS at 50 mg/kg in the experiment on B16 [1] amounted to 0%. Besides, in the experiment on P388 [2], the ILS at 300 mg/kg was 40%. Further, the result in the experiment on P388 [3] and with B16 [4] was inactive.

For the compound `O=C1c2ccccc2C(=O)c2c(NCCN3CCOCC3)ccc(NCCN3CCOCC3)c21`, the result in the experiment with P388 [5] and in the experiment on B16 [6] was inactive. Besides, the ILS at 400 mg/kg is 119% with P388 [7] and 33% with B16 [8].

With `C[N+](C)(C)CCNc1ccc(NCC[N+](C)(C)C)c2c1C(=O)c1ccccc1C2=O`, in the experiment on P388 [2], the ILS at 300 mg/kg stood at 0%. Moreover, the result in the experiment with P388 [3] was inactive.

Take `CNCCNc1ccc(NCCNC)c2c1C(=O)c1c(O)ccc(O)c1C2=O`: the ILS at 3.1 mg/kg in the experiment with B16 [9] is 210%. The result in the experiment with B16 [10] and in the experiment with P388 [11] was inactive. In the experiment with P388 [12], the ILS at 6.2 mg/kg is 118%.

In the case of `CN(C)CCCCNc1ccc(NCCCCN(C)C)c2c1C(=O)c1ccccc1C2=O`, the ILS at 250 mg/kg with P388 [13] was 0%. Further, in the experiment on P388 [14], the result was inactive.

`NCCCNc1ccc(NCCCN)c2c1C(=O)c1c(O)ccc(O)c1C2=O`: the outcome in the experiment on B16 [15] and in the experiment with P388 [16] was inactive. Further, the increase in life span (ILS) at 25 mg/kg in the experiment with P388 [17] worked out at 83%. Further, the ILS at 6.2 mg/kg in the experiment on B16 [18] is 87%.

For `O=C1c2c(O)ccc(O)c2C(=O)c2c(NCCCNCCO)ccc(NCCCNCCO)c21`, the result in the experiment on B16 [19] was inactive. In the experiment on P388 [20], the ILS at 50 mg/kg was 191%. Moreover, the ILS at 25 mg/kg with B16 [21] was 100%.

In the case of `O=C1c2ccccc2C(=O)c2c(NCCc3ccccn3)ccc(NCCc3ccccn3)c21`, in the experiment with P388 [13], the ILS at 250 mg/kg turned out to be 0%. In addition, in the experiment with P388 [14], the result was inactive.

As to `O=C1c2c(O)ccc(O)c2C(=O)c2c(NCCNCC(O)CO)ccc(NCCNCC(O)CO)c21` (centres undefined), in the experiment with P388 [20], the ILS at 50 mg/kg is over 422%. Moreover, the increase in life span (ILS) at 12.5 mg/kg in the experiment on B16 [22] was determined as 79%. Moreover, the outcome with B16 [23] was inactive.

`O=C1c2ccccc2C(=O)c2c(NCCNCCO)ccc(NCCNCCO)c21` [AMETANTRONE]: the result in the experiment on P388 [16] was inactive. For the same compound, in the experiment with P388 [17], the increase in life span (ILS) at 25 mg/kg worked out at 154%. In addition, the increase in life span (ILS) at 6.2 mg/kg with B16 [18] is 129%.

These data come from ChEMBL document CHEMBL3244336, “Antitumor agents. 1. 1,4-Bis[(aminoalkyl)amino]-9,10-anthracenediones” (J Med Chem, 1979).
